The results in this text go back to ChEMBL document CHEMBL1144579, “Synthesis and antiparasitic evaluation of bis-2,5-[4-guanidinophenyl]thiophenes” (Eur J Med Chem, 2007).

Active and inactive are the calls of the source. The rule behind the calls is not given here.

One experiment deals with L6. As to the kind of experiment: Cytotoxicity against rat L6 cells by alamar blue assay. It is filed as cell-based.
Another experiment has as its system Leishmania donovani. As to the kind of experiment: Antiparasitic activity against Leishmania donovani. In kind it is functional, organism-based.
The subject of experiment [1] is Mus musculus. As to the kind of experiment: Survival of Trypanosoma brucei rhodesiense STIB900 infected mouse at 20 mg/kg, ip administered for 4 days. It is filed as functional. The following applies: route intraperitoneal.
A further experiment concerns Trypanosoma cruzi. As to the kind of experiment: Antiparasitic activity against Trypanosoma cruzi Tulahuen LacZ C4. It is filed as functional, organism-based.
A further experiment concerns Plasmodium falciparum. As to the kind of experiment: Antiparasitic activity against Plasmodium falciparum K1. It is filed as functional, organism-based. In outline:
(§1)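 In vitro IC50s against T. b. rhodesiense STIB900 and P. falciparum K1 are means of at least two independent experiments. The IC50 values averaged for each compound were within a factor of two of each other.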

In experiment [2] the test system is Trypanosoma brucei rhodesiense. As to the kind of experiment: Antitrypanosomal activity in Trypanosoma brucei rhodesiense STIB900 infected mouse at 20 mg/kg, ip administered for 4 days. In kind it is functional, organism-based. Set-up: dose 20 mg/kg.
Experiment [3] relates to Trypanosoma brucei rhodesiense. As to the kind of experiment: Antiparasitic activity against Trypanosoma brucei rhodesiense STIB900. It is filed as functional, organism-based. In outline: as §1
For experiment [4], the system named is Mus musculus. As to the kind of experiment: Survival of Trypanosoma brucei rhodesiense STIB900 infected mouse at 5 mg/kg, ip administered for 4 days. In kind it is functional. The following applies: route intraperitoneal.

On to `CCN(CC)CCCC(C)Nc1ccnc2cc(Cl)ccc12` (centres undefined) [CHLOROQUINE], for which the IC50 in the experiment with L6 was 188 µM.
Consider `N=C(N)Nc1ccc(-c2ccc(-c3ccc(NC(=N)N)cc3)s2)cc1`, for which the IC50 in the experiment with Leishmania donovani came to 6.7 µM; with L6, 100 µM; in the experiment with Trypanosoma cruzi, 154 µM; with Plasmodium falciparum it was 3.6 nM; in experiment [3], 28 nM. In addition, in the experiment on Mus musculus [1], the Survival is 43 days. The result in experiment [2] was inactive.
Turning to `N=C(N)c1ccc(-c2ccc(-c3ccc(C(=N)N)cc3)o2)cc1` [FURAMIDINE], the IC50 in the experiment on Leishmania donovani was found to be 2.8 µM; in the experiment with Trypanosoma cruzi it was 23.3 µM. In addition, the Survival in the experiment with Mus musculus [1] was above 52.5 days. Further, in experiment [2], the result was inactive.
For `N=C(N)c1ccc(OCCCCCOc2ccc(C(=N)N)cc2)cc1` [PENTAMIDINE] the same measures were 1.9 µM, 5.35 µM, 40.8 days and “inactive”.
In the case of `N=C(Nc1ccccc1)Nc1ccc(-c2ccc(-c3ccc(NC(=N)Nc4ccccc4)cc3)s2)cc1`, the concentration for half-maximal inhibition (IC50) with Leishmania donovani came out at 35 µM; in the experiment on L6, 2.5 µM; in the experiment on Trypanosoma cruzi, 9.9 µM; in the experiment on Plasmodium falciparum, 154 nM; in experiment [3], 1900 nM.
For `Cc1ccc(NC(=N)Nc2ccc(-c3ccc(-c4ccc(NC(=N)Nc5ccc(C)cc5)cc4)s3)cc2)cc1` the same measures were 16 µM, 1.1 µM, 3.7 µM, 42.7 nM and 573 nM.
In the case of `CC(C)NC(=N)Nc1ccc(-c2ccc(-c3ccc(NC(=N)NC(C)C)cc3)s2)cc1`, the IC50 came to 11 µM with Leishmania donovani; 69.4 µM in the experiment on L6; 28.2 µM in the experiment with Trypanosoma cruzi; 107 nM in the experiment with Plasmodium falciparum; 116 nM in experiment [3]. In the experiment on Mus musculus [4], the Survival is above 34 days.
For the compound `N=C(Nc1ccc(-c2ccc(-c3ccc(NC(=N)NC4CCCCC4)cc3)s2)cc1)NC1CCCCC1`, the IC50 turned out to be 2.5 µM in the experiment on Leishmania donovani; 4.3 µM in the experiment on L6; 1.7 µM in the experiment on Trypanosoma cruzi; 160 nM with Plasmodium falciparum; 354 nM in experiment [3].
Turning to `CNC(=N)Nc1ccc(-c2ccc(-c3ccc(NC(=N)NC)cc3)s2)cc1`, the IC50 with Leishmania donovani stood at 6.2 µM; in the experiment with L6, 54.3 µM; in the experiment with Trypanosoma cruzi, 30.5 µM; in the experiment with Plasmodium falciparum it was 23 nM; in experiment [3] it was 6.2 nM. In the experiment with Mus musculus [1], this compound showed a Survival above 40.25 days.
Consider `N=C(Nc1ccc(-c2ccc(-c3ccc(NC(=N)NC4CCCC4)cc3)s2)cc1)NC1CCCC1`, for which the IC50 in the experiment with Leishmania donovani came out at 1.5 µM; in the experiment on L6, 15.9 µM; in the experiment with Trypanosoma cruzi it was 8.4 µM; in the experiment on Plasmodium falciparum it was 134 nM; in experiment [3] it was 306 nM. The Survival in the experiment with Mus musculus [1] was above 39.5 days.
